Test results from ChEMBL document CHEMBL1153437, “Inhibition of monoamine oxidase B by N-methyl-2-phenylmaleimides” (Bioorg Med Chem, 2009).
The source made the active and inactive calls. The rule behind the calls is not given here.

Tests used:
[1] = Stability in pH 7.4 sodium phosphate buffer assessed as hydrolysis at 100 uM after 30 mins; type: physicochemical; settings: read-out: Activity
How it was run: (§1)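 Compound (100 µM, or 10 µM where stated) in 100 mM sodium phosphate buffer, pH 6.4–8.0, with 4% DMSO, held at 37 °C in quartz cuvettes. UV–vis spectra (230–500 nm) recorded at intervals. Remaining compound was calculated from the loss of absorbance at its longest-wavelength maximum (337–354 nm) using its molar absorptivity; hydrolysis is expressed as percent.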

[2] = Inhibition of MAO-B in baboon liver microsome assessed as MMDP+ formation; type: microsomes, Papio hamadryas
How it was run: (§2)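 Baboon liver mitochondrial fraction (0.15 mg protein/mL) as MAO-B source; substrate MMTP 30–120 µM with varied inhibitor concentrations, 4% DMSO cosolvent. Incubation at 37 °C for 10 min, stopped with perchloric acid, centrifuged; MMDP⁺ read at 420 nm (ε 25,000 M⁻¹). Ki from the x-intercept of a replot of Lineweaver–Burk slopes versus inhibitor concentration; single determination, replot R² ≥0.99.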

[3] = Stability in pH 7 sodium phosphate buffer assessed as hydrolysis at 100 uM at 360 mins; type: physicochemical; settings: read-out: Activity; how it was run: as §1
Papio hamadryas [4] = species: Papio hamadryas; assay: Inhibition of MAO-B in baboon liver microsome assessed as MMDP+ formation at 14 uM up to 60 mins; type: microsomes
How it was run: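 Baboon liver mitochondria (0.3 mg protein/mL) preincubated with inhibitor (14 µM) in 100 mM sodium phosphate pH 7.4 at 37 °C for 0, 15, 30 or 60 min. Then diluted to 0.15 mg protein/mL (inhibitor 7 µM final) with MMTP 90 µM and incubated 15 min at 37 °C. Perchloric acid stop, MMDP⁺ read at 420 nm; triplicate, mean ± SEM.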

[5] = Stability in pH 8 sodium phosphate buffer assessed as hydrolysis at 100 uM at 360 mins; type: physicochemical; settings: read-out: Activity; how it was run: as §1
[6] = Stability in pH 6.4 to 8 phosphate buffer at 100 uM up to 360 mins; type: physicochemical; settings: pH 6.4, 6 h; how it was run: as §1
[7] = Stability in pH 7.4 sodium phosphate buffer assessed as hydrolysis at 10 uM after 30 mins; type: physicochemical; settings: read-out: Activity; how it was run: as §1
[8] = Stability in pH 6.4 to 8 phosphate buffer at 100 uM; type: physicochemical; settings: pH 6.4, 100 µM; how it was run: as §1
[9] = Stability in pH 7.4 sodium phosphate buffer assessed as hydrolysis at 100 uM at 360 mins; type: physicochemical; settings: read-out: Activity; how it was run: as §1
Papio hamadryas [10] = species: Papio hamadryas; assay: Competitive inhibition of MAO-B in baboon liver microsome by Lineweaver-Burke plot; type: microsomes; how it was run: as §2
Papio hamadryas [11] = species: Papio hamadryas; assay: Inhibition of MAO-B in baboon liver microsome assessed as MMDP+ formation at 13 uM after 30 mins relative to control; values are per cent of control
Papio hamadryas [12] = species: Papio hamadryas; assay: Inhibition of MAO-B in baboon liver microsome assessed as MMDP+ formation at 13 uM after 120 mins relative to control; values are per cent of control
Papio hamadryas [13] = species: Papio hamadryas; assay: Inhibition of MAO-B in baboon liver microsome assessed as MMDP+ formation at 13 uM after 240 mins relative to control; values are per cent of control
Papio hamadryas [14] = species: Papio hamadryas; assay: Inhibition of MAO-B in baboon liver microsome assessed as MMDP+ formation at 13 uM after 180 mins relative to control; values are per cent of control
Papio hamadryas [15] = species: Papio hamadryas; assay: Inhibition of MAO-B in baboon liver microsome assessed as MMDP+ formation at 13 uM after 60 mins relative to control; values are per cent of control
[16] = target: T1, Amine oxidase [flavin-containing] B (Homo sapiens, UniProt P27338); assay: Inactivation of human […] assessed as half time at 0.8 mM; settings: 800 µM
T1 sequence (P27338 whole entry): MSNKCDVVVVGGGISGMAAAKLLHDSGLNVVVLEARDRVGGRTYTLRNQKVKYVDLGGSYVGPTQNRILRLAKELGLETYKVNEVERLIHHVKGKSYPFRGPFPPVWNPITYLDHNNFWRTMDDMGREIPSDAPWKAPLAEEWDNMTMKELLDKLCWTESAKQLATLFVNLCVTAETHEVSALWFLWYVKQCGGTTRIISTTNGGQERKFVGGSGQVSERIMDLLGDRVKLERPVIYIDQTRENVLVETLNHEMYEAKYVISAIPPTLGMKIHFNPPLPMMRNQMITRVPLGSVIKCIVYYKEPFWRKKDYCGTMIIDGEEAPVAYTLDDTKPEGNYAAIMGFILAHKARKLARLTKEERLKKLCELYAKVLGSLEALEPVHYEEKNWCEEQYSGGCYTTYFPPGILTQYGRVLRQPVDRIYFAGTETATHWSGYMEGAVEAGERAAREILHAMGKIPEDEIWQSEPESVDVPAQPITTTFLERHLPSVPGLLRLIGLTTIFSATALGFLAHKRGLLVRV

Compound | degraded at 0.5 h, 100 µM [1] [%] | Ki [2] [µM] | also measured
Cc1cccc(C2=CC(=O)N(C)C2=O)c1 | 40 | 8.6 | 
CN1C(=O)C=C(c2ccccc2)C1=O | 2.8 | 3.49 | degraded at 6 h, 100 µM [3]: 13%; Activity (Papio hamadryas [4]): inactive; degraded at 6 h, 100 µM [5]: 73.8%; Activity [6]: Stable; degraded at 0.5 h, 10 µM [7]: 1%; Activity [8]: Stable; degraded at 6 h, 100 µM [9]: 31.4%
CN1C(=O)C=C(c2cccc(Br)c2)C1=O | 40 | 6.99 | 
COc1cccc(C2=CC(=O)N(C)C2=O)c1 | 40 | 8.56 | 
CN1C(=O)C=C(c2cccc(Cl)c2)C1=O | 40 | 6.66 | Activity (Papio hamadryas [10]): Active; residual activity (Papio hamadryas [11]): 52%; residual activity (Papio hamadryas [12]): 68%; residual activity (Papio hamadryas [13]): 84%; residual activity (Papio hamadryas [14]): 80%; residual activity (Papio hamadryas [15]): 66%
CN1C(=O)C=C(c2cccc(C(F)(F)F)c2)C1=O | 40 | 11 | 
CN1C(=O)C=C(c2cccc(F)c2)C1=O | 40 | 5.73 | 
CCN1C(=O)C=CC1=O [N-ETHYLMALEIMIDE] |  |  | Time [16]: 8 h
